Assay results published in ChEMBL document CHEMBL1212869, “Anti-HIV and antiplasmodial activity of original flavonoid derivatives” (Bioorg Med Chem, 2010).

Legend:
[1] = tested on: Human immunodeficiency virus 2; assay: Antiviral activity against HIV2 ROD infected in human MT4 cells assessed as inhibition of virus-induced cytopathic effect after 4 days by MTT assay; assay type: functional, organism-based; details: Human immunodeficiency virus 2, ISOLATE ROD, MT4, 96 h
[2] = tested on: Plasmodium falciparum; assay: Antiplasmodial activity against chloroquine-resistant Plasmodium falciparum W2 infected in human A+ erythrocytes assessed as inhibition of parasite proliferation after 48 hrs; assay type: functional, organism-based; details: W2, 48 h
How it was run: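 W2 parasites were cultured in RPMI 1640 with 25 mM HEPES, 25 mM NaHCO3 and 10% A+ human serum at 2.5% hematocrit, at 37 °C under 10% O2/6% CO2/84% N2. After 48 h exposure without medium change, cells were stained with hydroethidine (0.05 mg/mL in PBS, 20 min, dark, 37 °C). Parasitaemia was read by flow cytometry. IC50 came from three independent experiments.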

[3] = Cytotoxicity against human MT4 cells after 4 days by MTT assay; assay type: cell-based
How it was run: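 Uninfected MT-4 cells were run in parallel with the antiviral test under the same conditions: 10⁵ cells/mL, serial compound dilutions from DMSO stocks, 4 days at 37 °C. Viability was read by MTT. CC50 is the concentration that lowers viability of uninfected cells by 50%.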

[4] = tested on: Human immunodeficiency virus 1; assay: Antiviral activity against HIV1 3B infected in human MT4 cells assessed as inhibition of virus-induced cytopathic effect after 4 days by MTT assay; assay type: functional, organism-based; details: Human immunodeficiency virus 1, 3B, MT4, 96 h
[5] = tested on: THP-1; assay: Cytotoxicity against human THP1 cells using propidium iodide staining after 72 hrs by flow cytometry; assay type: cell-based; details: THP-1, 72 h
[6] = Selectivity index, ratio of IC50 for human THP1 cells to IC50 for chloroquine-resistant Plasmodium falciparum W2; assay type: toxicity, cell-based, THP-1; details: read-out: Selectivity Index

SMILES | IC50 [1] [µM] | IC50 [2] [µM] | CC50 at 96 h [3] [µM] | IC50 [4] [µM] | IC50 [5] [µM] | selectivity ratio [6]
Nc1ccc2oc(-c3ccccc3)c(O)c(=O)c2c1 | 216 | > 27 | 216 | 216 | 27 | 
Nc1ccc2oc(-c3cccc(C(F)(F)F)c3)c(O)c(=O)c2c1 | 8.1 | > 2 | 8.1 | 8.1 | 2 | 
Nc1ccc2oc(-c3ccc(C(F)(F)F)cc3)c(O)c(=O)c2c1 | 3.9 | > 50 | 3.9 | 3.9 | > 125 | 
COc1cccc(-c2oc3ccc(NC(C)=O)cc3c(=O)c2OC)c1 | 369 | > 5 | 369 | 369 | 5 | 
COc1ccccc1/C=C/C(=O)c1cc(NC(C)=O)ccc1O | 37.8 | 13.4 | 37.8 | 37.8 | > 125 | > 9.3
COc1cccc(/C=C/C(=O)c2cc(NC(C)=O)ccc2O)c1 | 40 | 13.2 | 40 | 40 | 93.7 | 7.1
COc1ccc(/C=C/C(=O)c2cc(NC(C)=O)ccc2O)cc1 | 38.7 | 6.7 | 38.7 | 38.7 | 59.2 | 8.8
CC(=O)Nc1ccc(O)c(C(=O)/C=C/c2ccccc2F)c1 | 33.8 | 12.3 | 33.8 | 33.8 | > 125 | > 10.2
CC(=O)Nc1ccc(O)c(C(=O)/C=C/c2cccc(C(F)(F)F)c2)c1 | 32.1 | 11.3 | 32.1 | 32.1 | 8.4 | 
CC(=O)Nc1ccc2oc(-c3ccccc3)cc(=O)c2c1 | 184 | > 50 | 184 | 184 | 97 | 
COc1ccccc1-c1cc(=O)c2cc(NC(C)=O)ccc2o1 | 226 | > 50 | 226 | 226 | 50 | 
COc1cccc(-c2cc(=O)c3cc(NC(C)=O)ccc3o2)c1 | > 404 | > 10 | > 404 | > 404 | 10 | 
COc1ccc(-c2cc(=O)c3cc(NC(C)=O)ccc3o2)cc1 | 226 | > 50 | 226 | 226 | 74 | 
CC(=O)Nc1ccc2oc(-c3ccc(F)cc3)cc(=O)c2c1 | 203 | > 22 | 203 | 203 | 22 | 
CC(=O)Nc1ccc2oc(-c3cccc(C(F)(F)F)c3)cc(=O)c2c1 | 10 | 50 | 10 | 10 | 50 | 
CC(=O)Nc1ccc2oc(-c3ccc(C(F)(F)F)cc3)cc(=O)c2c1 | 330 | > 10 | 330 | 330 | 10 | 
Nc1ccc2oc(-c3ccccc3F)cc(=O)c2c1 | 283 | > 44 | 283 | 284 | 44 | 
Nc1ccc2oc(-c3ccc(F)cc3)cc(=O)c2c1 | 264 | > 10 | 264 | 264 | 10 | 

SMILES | IC50 [1] [µM] | IC50 [2] [µM] | CC50 at 96 h [3] [µM] | IC50 [4] [µM] | IC50 [5] [µM] | selectivity ratio [6]
Nc1ccc2oc(-c3cccc(C(F)(F)F)c3)cc(=O)c2c1 | 138 | > 34 | 138 | 138 | 34 | 
Nc1ccc2oc(-c3ccc(C(F)(F)F)cc3)cc(=O)c2c1 | 273 | > 1.9 | 273 | 273 | 1.9 | 
CC(=O)Nc1ccc2oc(-c3ccccc3)c(O)c(=O)c2c1 | 64.7 | > 36 | 64.7 | 64.7 | 36 | 
COc1cccc(-c2oc3ccc(NC(C)=O)cc3c(=O)c2O)c1 | 33.3 | 50 | 33.3 | 33.3 | 50 | 
COc1ccc(-c2oc3ccc(NC(C)=O)cc3c(=O)c2O)cc1 | 98.7 | > 9 | 98.7 | 98.7 | 9 | 
CC(=O)Nc1ccc2oc(-c3ccccc3F)c(O)c(=O)c2c1 | 171 | > 47 | 171 | 171 | 47 | 
CC(=O)Nc1ccc2oc(-c3cccc(F)c3)c(O)c(=O)c2c1 | 26.5 | > 36 | 26.5 | 26.5 | 36 | 
CC(=O)Nc1ccc2oc(-c3ccc(F)cc3)c(O)c(=O)c2c1 | 34.1 | > 26 | 34.1 | 34.1 | 26 | 
CC(=O)Nc1ccc2oc(-c3cccc(C(F)(F)F)c3)c(O)c(=O)c2c1 | 5.7 | > 1 | 5.7 | 5.7 | 1 | 
CC(=O)Nc1ccc2oc(-c3ccc(C(F)(F)F)cc3)c(O)c(=O)c2c1 | 7.3 | > 50 | 7.3 | 7.3 | > 50 | 
COc1cccc(-c2oc3ccc(N)cc3c(=O)c2O)c1 | 40.8 | > 2 | 40.8 | 40.8 | 2 | 
COc1ccc(-c2oc3ccc(N)cc3c(=O)c2O)cc1 | 239 | > 29 | 239 | 239 | 29 | 
Nc1ccc2oc(-c3ccccc3F)c(O)c(=O)c2c1 | 44.5 | > 38 | 44.5 | 44.5 | 38 | 
Nc1ccc2oc(-c3cccc(F)c3)c(O)c(=O)c2c1 | 35.3 | > 30 | 35.3 | 35.3 | 30 | 
Nc1ccc2oc(-c3ccc(F)cc3)c(O)c(=O)c2c1 | 92.6 | > 4 | 92.6 | 92.6 | 4 | 
CC(=O)Nc1ccc(O)c(C(=O)/C=C/c2ccccc2)c1 | 49.8 | 15.9 | 49.4 | 49.8 | 85.5 | 5.4
Nc1ccc2oc(-c3ccccc3)cc(=O)c2c1 [6-AMINOFLAVONE] | 209 | > 36 | 209 | 209 | 36 | 
COc1cccc2c1C(=O)c1c(O)c3c(c(O)c1C2=O)C[C@@](O)(C(=O)CO)C[C@@H]3O[C@H]1C[C@H](N)[C@H](O)[C@H](C)O1 [DOXORUBICIN] |  |  |  |  | 0.07 | 
